Published values collected from several papers.
Protocols differ between the studies behind these lines.
ADRB3: Beta-3 adrenergic receptor (ADRB3, Homo sapiens, UniProt P13945)
MMP13: Collagenase 3 (MMP13, Homo sapiens, UniProt P45452)

Structure (SMILES) | target | test | conditions | inhibition [%]
O=C(NC[C@H](O)CO)[C@@H]1C[C@H](c2ccccc2)CCN1 (mixture of isomers) | ADRB3 | ligand displacement, radioligand | 10 µM | -11.2
O=C(Nc1cccnn1)N1CCN([C@@H]2CCOc3cc(C(F)(F)F)ccc32)CC1 | ADRB3 | cell-free assay | 20 µM | -4
C#Cc1n[nH]c2c(-c3cn([C@@H](C)c4ccccc4)c(=O)[nH]c3=O)cc(F)cc12 | Tyrosine-protein kinase JAK1 (JAK1, Homo sapiens, UniProt P23458) | enzyme activity, inhibitor | 0.1 µM | -1.2
COc1ccc(N=Nc2ccc3[nH]cc(CCN(C)C)c3c2)cc1 | 5-hydroxytryptamine receptor 4 (HTR4, Homo sapiens, UniProt Q13639) | ligand displacement, radioligand | 10 µM | < 50
COC(=O)NCCc1c(C(O)c2ccccc2)[nH]c2ccc(OC)cc12 (stereo not shown) | Calmodulin-1 (CALM1, Homo sapiens, UniProt P0DP23) | enzyme activity, inhibitor | 50 µM | 40 to 50
C[C@H](C(=O)N[C@H]1COc2ccccc2[C@@H]1S(C)(=O)=O)c1ccc(F)cc1 | Adenosine receptor A2b (ADORA2B, Homo sapiens, UniProt P29275) | cell-free assay | 10 µM | 9
CN(C)C(=O)COC(=O)Cc1ccc(OC(=O)c2ccc(NC(=N)N)cc2)cc1 | MMP13 | enzyme activity, inhibitor | 10 µM | 24
COc1ccc(S(=O)(=O)N2CCCCC2)cc1C | Thyrotropin-releasing hormone receptor (TRHR, Homo sapiens, UniProt P34981) | ligand displacement, radioligand | 10 µM | < 30
COc1cc(Nc2ncc(F)c(Nc3ccc4c(n3)NC(=O)C(C)(C)O4)n2)cc(OC)c1OC | Casein kinase I isoform alpha-like (CSNK1A1L, Homo sapiens, UniProt Q8N752) | binding, competition with immobilised ligand | 10 µM | 0
CC(C)C[C@H](NC(=O)[C@H](Cc1ccccc1)NC(=O)c1cnccn1)B(O)O | Lysosomal Pro-X carboxypeptidase (PRCP, Homo sapiens, UniProt P42785) | enzyme activity, inhibitor | 33 µM | 77.9
N=C(N)c1ccc2cc(OC(=O)c3ccc(N=C(N)N)cc3)ccc2c1 | MMP13 | enzyme activity, inhibitor | 10 µM | 75
C#Cc1n[nH]c2c(-c3cn(C(C)c4ccccn4)c(=O)[nH]c3=O)cc(F)cc12 (stereo not shown) | Dual specificity protein kinase CLK2 (CLK2, Homo sapiens, UniProt P49760) | enzyme activity, inhibitor | 1 µM | 1.9
c1ccc(C(NCCNC(c2ccccc2)c2ccccc2)c2ccccc2)cc1 | ADRB3 | cell-free assay | 10 µM | 59
